Assay results gathered from unrelated publications.
Lines come from different studies, so protocols differ. ≈ marks a conversion by molar mass, not a printed value.

The viability of CC(C)(C)OC(=O)N1CCN(c2cc(-c3cnc4[nH]cc(C(=O)c5ccc(F)cc5)c4c3)ccn2)CC1 is reported as 84.2% (A549; cell growth or viability, MTT; 10 µM, 48 h).
Cc1nc2c(N)nc(N)nc2n1C(Cc1ccccc1)C(=O)O (stereo not drawn) has an IC50 of 0.21 µM (unidentified influenza virus; viral replication; A549, H1N1 PR8; 24 h).
For Oc1c(Cl)cc(Cl)c(Cl)c1Cc1c(O)c(Cl)cc(Cl)c1Cl, the inhibition was roughly 70% (Betapolyomavirus hominis; viral replication, inhibitor, qPCR; Vero; 30 µM, 5 days).
For CC(C)=CCC/C(C)=C/COc1cc(O)cc(O)c1C(=O)c1ccccc1, the IC50 was 3750 µM (ABTS scavenging).
For O=C(NCCCNc1c2c(nc3ccccc13)CCCC2)c1ccccc1O, the IC50 was 27.7 µM (ABTS scavenging; 1 h).
With CCC1(c2ccc(N)cc2)CCC(=O)NC1=O (stereo not drawn) the IC50 was greater than 50 µM (PC-3; cell growth or viability, CCK-8; 48 h).
CCOC(=O)c1c([C@@H]2C[C@H]2c2ccccc2)n(C)c2ccc(O)cc12 (relative stereo) has an MIC50 of greater than 100 µg/mL (Punta Toro virus; cytopathic effect).
The IC50 of C[C@@H]1[C@H](O)[C@@H](C)/C=C/C=C/C=C/C=C/C=C/C=C/C=C/[C@H](O[C@@H]2O[C@H](C)[C@@H](O)[C@H](N)[C@@H]2O)C[C@@H]2O[C@](O)(C[C@@H](O)C[C@@H](O)[C@H](O)CC[C@@H](O)C[C@@H](O)CC(=O)O[C@H]1C)C[C@H](O)[C@H]2C(=O)O is reported as 0.1 µg/mL (Leishmania donovani; parasite growth; THP-1; intracellular, amastigote).
With CCOC(=O)C1=C[C@@H](OC(CC)CC)[C@H](NC(C)=O)[C@@H](N)C1 the IC50 was 0.18 µM (unidentified influenza virus; viral replication; A549, H1N1 PR8; 24 h).
For C[C@]12C=CC(=O)C[C@@H]1CC[C@@H]1[C@@H]2C(=O)C[C@@]2(C)[C@H]1CC[C@]2(C)O, the IC50 was greater than 30 µM (NIH3T3; cell growth or viability, MTT; 24 h).
With O=C(NCCCCCCCCNc1c2c(nc3ccccc13)CCCC2)c1ccccc1O the IC50 was 25.9 µM (ABTS scavenging; 1 h).
O=C(c1cccc(F)c1)c1c[nH]c2ncc(-c3ccc(N4CCNCC4)nc3)cc12 has a viability of 62.8% (A549; cell growth or viability, MTT; 10 µM, 48 h).
O=C(N/N=C1\C(=O)N(Cc2ccccc2)c2ccc(F)cc21)c1cc2ccccc2[nH]1 gave an inhibition of 99.1% (A549; cell growth or viability; 30 µM).
N#Cc1cc2c(-c3ccccc3)n[nH]c2c(Nc2ccccc2)n1 gave an IC50 of 2.1 µM (PC-3; cell growth or viability, MTS; 48 h).
The inhibition of Nc1ncnc2c([C@@H]3N[C@H](CO)[C@@H](O)[C@H]3O)c[nH]c12 is reported as 100% (unidentified influenza virus; viral replication, inhibitor; MDCK; 29.6 µM).
For O=C(c1ccc(F)cc1)c1c[nH]c2ncc(-c3ccc(N4CCNCC4)cc3)cc12, the viability was 89.1% (A549; cell growth or viability, MTT; 10 µM, 48 h).
With Cc1nc2c(N)nc(N)nc2n1C(Cc1ccc(O)cc1)C(=O)O (stereo not drawn) the IC50 was 0.024 µM (unidentified influenza virus; viral replication; A549, H1N1 PR8; 24 h).
For Cc1cc(C(C)(C)C)c(O)c(C(C)(C)C)c1, the IC50 was 0.08 µM (ABTS scavenging, absorbance; 5 min).
The IC90 of N=C(N)c1ccc(OCCCCCOc2ccc(C(=N)N)cc2)cc1 is reported as 2 µg/mL (≈ 5.87 µM) (Leishmania donovani; parasite growth, resazurin; 72 h, promastigote).
For O=C(N/N=C1\C(=O)N(Cc2ccccc2)c2ccc(Cl)cc21)c1cc2ccccc2[nH]1, the IC50 was 1.77 µM (A549; cell growth or viability, imaging; 24 h).
COC(=O)C(Cc1c[nH]c2ccccc12)n1c(C)nc2c(N)nc(=O)[nH]c21 (stereo not drawn) gave an IC50 of 0.31 µM (unidentified influenza virus; viral replication; A549, H1N1 PR8; 24 h).
COc1ccc(O)c(C(C)(C)C)c1 gave an IC50 of 5.07 µg/mL (ABTS scavenging).
With CC(C)(C)OC(=O)N1CCN(c2ccc(-c3cnc4c(c3)c(C(=O)c3ccc(F)cc3)cn4CC3CC3)cn2)CC1 the viability was 79.8% (A549; cell growth or viability, MTT; 10 µM, 48 h).
Cc1nc2c(N)nc(N)nc2n1CC(=O)O has an IC50 of 0.526 µM (unidentified influenza virus; viral replication; A549, H1N1 PR8; 24 h).
